Apaf1 inhib – inhibitors of human Apaf-1 apoptosome. inhibition, % at 20 µM. AID 489030. reconstituted apoptosome caspase-3 activity, DEVD-Rh110 fluorescence. O14727. 330,000 tested, 0.71% active; active = inhibition of at least 40% at 20 µM
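System: reconstituted apoptosome with Apaf-1, cytochrome c, caspase-9, procaspase-3, dATP; Signal: Rh110 fluorescence intensity; Schedule: 30 min compound preincubation, 50 min activation, room temperature; Reagent: cytochrome c trigger plus (Z-DEVD)2-Rh110 caspase-3 substrate.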
ZTA counter – ZTA (EBV) inhibition in EBNA-1 counter-screen. P03206. ZTA-DNA binding, fluorescence polarization. inhibition, % at 11 µM. 320,000 tested, 0.15% active. AID 2234; in the data active = inhibition above about 33%
EBNA-1 inh – blocks EBNA-1 binding to DNA. EBNA-1 DNA binding, fluorescence polarization. inhibition, % at 14.8 µM. 300,000 tested, 0.34% active; in the data active = inhibition above about 28%
proCasp3 act – procaspase-3 (human) activation | P42574 | recombinant procaspase-3 D3A, Ac-DEVD-pNA absorbance 405 nm | activation, % at 8.5 µM | 330,000 tested, 0.11% active | AID 463141;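 active = activation above the mean of all tested compounds plus 3 SD, cut at about 21% in these data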
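material = Procaspase-3 D3A mutant | probe or stimulus = Ac-DEVD-pNA | compound = single dose, 8.5 µM nominal compound, 0.8% DMSO | timing = 1 h preincubation, 2 h reaction | measured by = 405 nm absorbance of p-nitroaniline, reads at 0 and 120 min | benchmarks = DMSO-only low control, 5 µM PC-3 D3A high control | repeats = singlicate, each compound tested once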
GSTO1 inh – counter-screen for RBBP9 inhibitors: inhibitors of human GSTO1. recombinant GSTO1, activity-based probe fluorescence polarization. 300,000 tested, 1.1% active. inhibition, % at 5.96 µM. P78417;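 active = inhibition above the campaign mean inhibition plus 3 SD, cut at about 35% in these data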
proCasp7 act – counter-screen for procaspase-3 activators: activators of human procaspase-7; activation, % at 8.5 µM; AID 463210; P55210; 330,000 tested, 0.093% active; recombinant procaspase-7, Ac-DEVD-pNA absorbance 405 nm; D23A/D198A/D206A triple mutant, cannot self-cleave; scale: DMSO 0, 5 µM enzyme 100;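 active = percent activation above the screen-wide mean plus 3 SD, cut at about 25% in these data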
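System: Procaspase-7 triple mutant (PC-7 D3A); measure: % activation from two-timepoint absorbance difference, scaled to controls; times: 1 h compound preincubation, 2 h substrate cleavage, 25 °C; also added: Ac-DEVD-pNA substrate, 400 µM as added; measured by: Epi-absorbance of released pNA at 405 nm, two timepoints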
Apaf-1 inh conf – confirmation of Apaf-1 inhibitors; shares compounds with Apaf1 inhib; reconstituted apoptosome, caspase-3 DEVD-Rh110 fluorescence; 1,800 tested, 25% active; inhibition, % at 20 µM;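 active = mean inhibition of at least 40% at 20 µM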
Rh110 quench – counter-screen for Apaf-1 inhibitors: fluorescence interference. Rh110 fluorescence interference, quenched caspase reaction. shares compounds with Apaf1 inhib. 1,800 tested, under 10 active. activation (fluorescence interference), % at 20 µM;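 active = signal rise of 40% or more at 20 µM, treated as a fluorescence artifact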
Apaf1 inh interf – Apaf-1 inhibitor counter-screen fluorescence artifact; AID 588538; shares compounds with Apaf1 inhib; IC50, µM; 460 tested, under 10 active; fluorescence interference counterscreen, Apaf-1 assay format; call rule not given here
Of the large screens only hits and unclear results are named; the others gave an inactive call (follow-up assays come after a bar, where shown); ! = not confirmed by another sample. The list is not random: actives were taken first. Their share in the collection is about 1.8%.

c1ccc(C2(CN3CCNC[C@H]3Cc3cccc4ccccc34)CC2)cc1	Apaf1 inhib 53 | Apaf-1 inh conf inactive | Rh110 quench inactive
N#Cc1c(N)n(CCNC(=O)c2cccs2)c2nc3ccccc3nc12	Apaf1 inhib 90 | Apaf-1 inh conf inactive | Rh110 quench inactive
CCOc1cc(N2CCOCC2)c(OCC)cc1NC(=O)COC(=O)C1CCCN1S(=O)(=O)c1ccccc1F (configuration not stated)	none (no result: EBNA-1 inh, GSTO1 inh)
Cc1ccc(CC(=O)NCCC(=O)O)cc1	none
O=[N+]([O-])c1ccccc1S(=O)(=O)N1CCN(C2CCN(Cc3ccccc3)CC2)CC1	none
CCN1CCN(Cc2ccc(NC(=O)c3ccc(C)c(NC(=O)c4cc(-c5ccc(Br)cc5)n[nH]4)c3)cc2C(F)(F)F)CC1	Apaf1 inhib 45 | Apaf-1 inh conf inactive | Rh110 quench inactive
O=C(COC(=O)c1cc(S(=O)(=O)N2CCOCC2)ccc1Cl)Nc1ccccc1Cl	none (no result: ZTA counter, EBNA-1 inh, proCasp3 act, GSTO1 inh, proCasp7 act)
CCOc1ccc(NC(=S)Nc2cccc3cnccc23)cc1	Apaf1 inhib 95.5 | Apaf-1 inh conf inactive | Rh110 quench inactive
Cc1cc(C(=O)CCC(=O)N(C)CC(=O)Nc2c(Cl)cccc2Cl)c(C)s1	none
COc1cc2c(cc1OC)CN(Cc1cc(=O)n3c(-c4ccccc4)csc3n1)CC2	Apaf1 inhib 41.9 | Apaf-1 inh conf inactive | Rh110 quench inactive
COc1ccccc1NC(=O)c1nc[nH]c1C(=O)Nc1ccccc1OC	Apaf1 inhib 95 | Apaf-1 inh conf inactive | Rh110 quench inactive
COc1cc(N=CC2=C(O)c3ccccc3C2=O)cc(OC)c1	none
COc1cc2c(cc1O)CC[n+]1cc3c(OC)c(OC)ccc3cc1-2	none
O=C(COC(=O)c1ccc[nH]c1=O)NCCCc1ccccc1	none (no result: EBNA-1 inh, GSTO1 inh)
O=C1C(=O)c2c(C(=O)c3ccccc3)coc2-c2ccccc21	Apaf1 inhib 55 | Apaf-1 inh conf inactive | Rh110 quench inactive
Cc1ccc(NC(=O)COC(=O)c2c[nH]c3ccccc23)cc1C	none (no result: EBNA-1 inh, GSTO1 inh)
c1ccc2c(C[C@@H]3CNCCN3CCCCC3CCCCC3)cccc2c1	Apaf1 inhib 71 (no result: ZTA counter, EBNA-1 inh, GSTO1 inh) | Apaf-1 inh conf inactive | Rh110 quench inactive
CCOc1ccc(C(=O)Cc2ccc3oc(C(=O)O)cc3c2)c(O)c1	none
CCN(C(=O)CCNC(=O)Cn1cnc2ccccc2c1=O)c1ccccc1F	none
CCC(CO)Oc1cc(NCc2cccnc2)c2ncn(C(C)C)c2c1 (configuration not stated)	Apaf1 inhib 63 (no result: ZTA counter, EBNA-1 inh, GSTO1 inh) | Apaf-1 inh conf inactive | Rh110 quench inactive
COc1ccc(N2CCN(Cc3nc4scc(-c5ccccc5)c4c(=O)[nH]3)CC2)cc1	Apaf1 inhib 44 | Apaf-1 inh conf inactive | Rh110 quench inactive
Cc1cc(SCC(=O)N/N=C/c2ccc(O)c(O)c2O)c(C)cc1Br	Apaf1 inhib 49 | Apaf-1 inh conf inactive | Rh110 quench inactive
COc1ccc(CNc2ncnc(N)n2)cc1	none
COc1ccc(SC[C@H](C)CN2CC[C@H](NC(=O)OCc3ccccc3)CCC2=O)cc1	Apaf1 inhib 70 (no result: ZTA counter, EBNA-1 inh, GSTO1 inh) | Apaf-1 inh conf inactive | Rh110 quench inactive
CC(C)(C)c1ccc(S(=O)(=O)N2CCN(CC(O)CN3CCOCC3)CC2)cc1 (configuration not stated)	none (no result: ZTA counter, EBNA-1 inh, GSTO1 inh)
CSCCC(NC(=O)COc1ccccc1)C(=O)N1CCC(C(N)=O)CC1 (configuration not stated)	Apaf1 inhib 63.7 (no result: EBNA-1 inh, GSTO1 inh) | Apaf-1 inh conf inactive | Rh110 quench inactive
CCCOc1cc2c(C#N)c(N3CCCC3)nc(N)c2c(N)n1	Apaf1 inhib 98 (no result: proCasp3 act) | Apaf-1 inh conf 73 | Rh110 quench inactive | Apaf1 inh interf inactive
CC(=O)Nc1ccc(Nc2c3c4c(cccc4n(C)c2=O)C(=O)c2ccccc2-3)cc1	none
Cc1ccc(S(=O)(=O)NCC(=O)OCC(=O)Nc2cccc(S(=O)(=O)N3CCOCC3)c2)cc1	none (no result: ZTA counter, EBNA-1 inh, GSTO1 inh)
Cc1cccc(-n2ncc3c(=O)[nH]c(SCC(=O)NCCC4=CCCCC4)nc32)c1	none (no result: EBNA-1 inh, GSTO1 inh)
Fc1cccc(CCN2CCNC[C@H]2Cc2cccc3ccccc23)c1	Apaf1 inhib 43 | Apaf-1 inh conf inactive | Rh110 quench inactive
Cc1cc(C)c(S(=O)(=O)/N=C2/C=C(SCC(=O)O)C(=O)c3ccccc32)cc1C	Apaf1 inhib 72.4 (no result: ZTA counter, EBNA-1 inh, proCasp3 act, GSTO1 inh, proCasp7 act) | Apaf-1 inh conf 55.1 | Rh110 quench inactive | Apaf1 inh interf inactive
Oc1ccc(/C=N/Nc2cc(N3CCOCC3)nc(N3CCOCC3)n2)cc1	none
COc1ccc(Cn2c(N)c(C#N)c3nc4ccccc4nc32)cc1OC	Apaf1 inhib 86 | Apaf-1 inh conf inactive | Rh110 quench inactive
O=C(NN1C(=O)NC2(CCCCC2)C1=O)c1cccs1	none (no result: ZTA counter, EBNA-1 inh, GSTO1 inh)
Cc1cc([N+](=O)[O-])c(C)cc1-c1ccc(/C=N/NC(=O)c2cccnc2)o1	Apaf1 inhib 55 | Apaf-1 inh conf inactive | Rh110 quench inactive
COc1ccc(NC(=S)Nc2cccc3cnccc23)cc1	Apaf1 inhib 95.4 | Apaf-1 inh conf inactive | Rh110 quench inactive
CN(C)C=Nc1ccc2nc3c(cc2c1)[nH]c1ccccc13	Apaf1 inhib 46 | Apaf-1 inh conf 44 | Rh110 quench inactive | Apaf1 inh interf inactive
NC(=O)C1CCN(C(=O)COc2ccc3ccc(=O)oc3c2)CC1	none
CCCN(C(=O)CCNC(=O)c1ccc(Cl)cc1)c1c(N)n(Cc2ccccc2)c(=O)[nH]c1=O	none (no result: EBNA-1 inh, GSTO1 inh)
CCCCN(CC)c1nc(N)c2c(N)nc(OCC)cc2c1C#N	Apaf1 inhib 98 | Apaf-1 inh conf inactive | Rh110 quench inactive
Cc1ccc(NC(=O)CC(O)(C(F)(F)F)C(F)(F)F)cc1	none
CC(C)c1ccc(NC(=O)NCc2cccnc2)cc1	none
OCCCCNc1cccc2ccccc12	Apaf1 inhib 81 | Apaf-1 inh conf inactive | Rh110 quench inactive
CCN1C(=O)CC(c2ccccc2)N(C2CCCC2)c2nc(Nc3ccc(C(=O)NC4CCN(C)CC4)cc3OC)ncc21 (configuration not stated)	Apaf1 inhib 70 (no result: ZTA counter, EBNA-1 inh, GSTO1 inh) | Apaf-1 inh conf inactive | Rh110 quench inactive
Cc1cc(C)nc(/N=c2/ssnc2Cl)c1	Apaf1 inhib 71 | Apaf-1 inh conf 82 | Rh110 quench inactive | Apaf1 inh interf inactive

High-throughput results deposited in PubChem BioAssay by several laboratories.
